# From PMC8092417 (Anti-cancer drugs, 2020)
# Key:
# BT549 cells = assay: Transwell migration assay; type: cell-based, human; details: BT549, pretreated 1 μM 72 hours, 24 hours migration
# Method in brief: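 Cells were pretreated 72 h with test compound (1 μM) or DMSO, and viable cells were then seeded into transwell chambers for 24 h. Non-migrated cells were removed. Migrated cells were fixed, crystal violet-stained, imaged by brightfield and counted. Counts were normalized to DMSO per cell line; triplicate experiments.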
# TU-BcX-4IC cells [1] = assay: Phalloidin immunofluorescence with morphometric quantification; type: cell-based, human; details: 1 μM, 72 hours
# LOK = LOK (Homo sapiens, UniProt O94804); assay: Kinase inhibition assay; type: biochemical; details: 1 μM
# LOK, sequence (O94804 whole entry): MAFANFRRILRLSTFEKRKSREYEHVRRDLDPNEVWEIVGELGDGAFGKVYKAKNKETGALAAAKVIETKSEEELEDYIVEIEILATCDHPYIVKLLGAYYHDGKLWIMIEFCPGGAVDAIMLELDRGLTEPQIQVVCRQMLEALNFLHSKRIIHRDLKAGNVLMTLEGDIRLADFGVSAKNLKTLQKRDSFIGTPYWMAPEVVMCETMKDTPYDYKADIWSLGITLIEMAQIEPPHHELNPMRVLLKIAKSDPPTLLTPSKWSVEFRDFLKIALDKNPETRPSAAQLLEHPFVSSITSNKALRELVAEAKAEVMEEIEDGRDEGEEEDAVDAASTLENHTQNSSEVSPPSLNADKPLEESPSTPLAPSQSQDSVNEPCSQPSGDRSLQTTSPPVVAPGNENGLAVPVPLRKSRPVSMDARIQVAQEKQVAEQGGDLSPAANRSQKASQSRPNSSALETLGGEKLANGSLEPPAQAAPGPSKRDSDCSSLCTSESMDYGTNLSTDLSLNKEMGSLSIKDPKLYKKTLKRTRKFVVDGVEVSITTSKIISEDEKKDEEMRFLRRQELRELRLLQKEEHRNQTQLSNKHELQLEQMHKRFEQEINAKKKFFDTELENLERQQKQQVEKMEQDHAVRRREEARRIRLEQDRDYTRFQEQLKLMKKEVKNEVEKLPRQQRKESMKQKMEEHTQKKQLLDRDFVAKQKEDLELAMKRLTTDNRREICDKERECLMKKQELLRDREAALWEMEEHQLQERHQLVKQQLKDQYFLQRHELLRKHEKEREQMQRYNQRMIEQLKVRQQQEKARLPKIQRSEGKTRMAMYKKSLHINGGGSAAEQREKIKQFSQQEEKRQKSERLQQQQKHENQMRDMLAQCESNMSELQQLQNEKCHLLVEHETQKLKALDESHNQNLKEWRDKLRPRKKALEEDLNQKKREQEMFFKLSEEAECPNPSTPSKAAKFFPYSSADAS
# PLK1 = PLK1 (Homo sapiens, UniProt P53350); assay: Kinase inhibition assay; type: biochemical; details: 1 μM
# PLK1, sequence (P53350 whole entry): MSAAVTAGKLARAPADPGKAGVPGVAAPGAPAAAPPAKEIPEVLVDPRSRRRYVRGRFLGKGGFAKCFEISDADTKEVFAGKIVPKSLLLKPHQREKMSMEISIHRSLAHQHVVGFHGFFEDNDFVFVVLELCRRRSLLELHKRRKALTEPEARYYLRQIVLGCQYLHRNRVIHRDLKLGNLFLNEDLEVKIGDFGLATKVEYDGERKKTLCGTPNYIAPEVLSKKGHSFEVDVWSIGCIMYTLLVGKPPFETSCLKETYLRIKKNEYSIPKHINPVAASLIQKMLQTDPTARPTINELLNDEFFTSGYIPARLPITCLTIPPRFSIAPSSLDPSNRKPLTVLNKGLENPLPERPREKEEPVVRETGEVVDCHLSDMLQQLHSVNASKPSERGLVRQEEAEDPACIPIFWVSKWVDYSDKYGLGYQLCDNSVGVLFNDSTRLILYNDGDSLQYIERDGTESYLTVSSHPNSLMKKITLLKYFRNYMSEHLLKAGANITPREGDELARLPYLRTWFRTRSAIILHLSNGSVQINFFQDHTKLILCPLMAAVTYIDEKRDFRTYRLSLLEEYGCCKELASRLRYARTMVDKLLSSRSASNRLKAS
# TU-BcX-4IC PDX model = assay: In vivo treatment of TU-BcX-4IC implants, tumor growth and metastasis; parameters: species or system SCID/Beige mice; details: 25 mg/kg bid intraperitoneally, 15 days, vs DMSO vehicle
# Method in brief: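 Female SCID/Beige mice (5/group) received bilateral mammary fat pad implants of TU-BcX-4IC tumour pieces (3 × 3 mm). Twice-daily intraperitoneal dosing with test compound or DMSO vehicle began 24 h after implantation. At sacrifice, lungs and livers were formalin-fixed, paraffin-embedded, sectioned and H&E-stained. Lesion area and number per section were quantified.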
# BT-549 cells [2] = assay: qRT-PCR of epithelial and mesenchymal genes; type: cell-based, human; details: BT-549, 1 μM, 72 hours
# Method in brief: (§1)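 Cells were treated 72 h with test compound (1 μM) or DMSO. Total RNA was column-isolated and checked for quantity and quality by absorbance (260, 280 nm). Then 2 μg total RNA was reverse-transcribed and gene expression measured by qRT-PCR.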
# MDA-MB-231 cells [3] = assay: Ki-67 immunofluorescence staining for proliferation; type: cell-based, human; details: MDA-MB-231, 1 μM, 72 hours
# TU-BcX-49S cells = assay: qRT-PCR of epithelial and mesenchymal genes; type: cell-based, human
# MDA-MB-231 M2 spheres [4] = assay: In vivo inoculation of pre-treated spheres, tumorigenesis and metastasis; parameters: species or system SCID/Beige mice; details: MDA-MB-231 M2 spheres pre-treated 1 μM 72 hours; all cell concentrations
# Method in brief: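 M2 spheres were treated 72 h at 1 μM or with DMSO under low attachment, dissociated with TrypLE, and counted by Trypan Blue so that only viable cells were injected. Cells (1,000–200,000) went bilaterally into the mammary fat pads of SCID/Beige mice (N=5). Tumors were caliper-measured biweekly, then resected; mice were killed 20 days later. Lungs and livers were formalin-fixed, paraffin-embedded and H&E-stained, and metastases were quantified.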
# TU-BcX-4IC cells [5] = assay: Crystal violet staining, cells remaining / viability dose-response; type: cell-based, human; details: 1 μM, 72 hours
# BT-549 cells [6] = assay: Crystal violet staining, cells remaining / viability dose-response; type: cell-based, human
# Method in brief: (§2)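 Cells were plated at 5,000/well in 5% charcoal-stripped DMEM for 48 h, then exposed to test compound or DMSO vehicle for 72 h at 37 °C, 5% CO2. They were fixed with glutaraldehyde for 20 min and stained for 20 min with 0.1% crystal violet in 90% methanol. After overnight drying, cells were lysed in 33% acetic acid and read at 620 nm. Signal was normalized to DMSO and plotted as dose-response.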
# MDA-MB-231 cells [7] = assay: as above; type: cell-based, human
# Method in brief: as §2
# RET = RET (Homo sapiens, UniProt P07949); assay: Kinase inhibition assay; type: biochemical; details: 1 μM
# RET, sequence (P07949 29-1114): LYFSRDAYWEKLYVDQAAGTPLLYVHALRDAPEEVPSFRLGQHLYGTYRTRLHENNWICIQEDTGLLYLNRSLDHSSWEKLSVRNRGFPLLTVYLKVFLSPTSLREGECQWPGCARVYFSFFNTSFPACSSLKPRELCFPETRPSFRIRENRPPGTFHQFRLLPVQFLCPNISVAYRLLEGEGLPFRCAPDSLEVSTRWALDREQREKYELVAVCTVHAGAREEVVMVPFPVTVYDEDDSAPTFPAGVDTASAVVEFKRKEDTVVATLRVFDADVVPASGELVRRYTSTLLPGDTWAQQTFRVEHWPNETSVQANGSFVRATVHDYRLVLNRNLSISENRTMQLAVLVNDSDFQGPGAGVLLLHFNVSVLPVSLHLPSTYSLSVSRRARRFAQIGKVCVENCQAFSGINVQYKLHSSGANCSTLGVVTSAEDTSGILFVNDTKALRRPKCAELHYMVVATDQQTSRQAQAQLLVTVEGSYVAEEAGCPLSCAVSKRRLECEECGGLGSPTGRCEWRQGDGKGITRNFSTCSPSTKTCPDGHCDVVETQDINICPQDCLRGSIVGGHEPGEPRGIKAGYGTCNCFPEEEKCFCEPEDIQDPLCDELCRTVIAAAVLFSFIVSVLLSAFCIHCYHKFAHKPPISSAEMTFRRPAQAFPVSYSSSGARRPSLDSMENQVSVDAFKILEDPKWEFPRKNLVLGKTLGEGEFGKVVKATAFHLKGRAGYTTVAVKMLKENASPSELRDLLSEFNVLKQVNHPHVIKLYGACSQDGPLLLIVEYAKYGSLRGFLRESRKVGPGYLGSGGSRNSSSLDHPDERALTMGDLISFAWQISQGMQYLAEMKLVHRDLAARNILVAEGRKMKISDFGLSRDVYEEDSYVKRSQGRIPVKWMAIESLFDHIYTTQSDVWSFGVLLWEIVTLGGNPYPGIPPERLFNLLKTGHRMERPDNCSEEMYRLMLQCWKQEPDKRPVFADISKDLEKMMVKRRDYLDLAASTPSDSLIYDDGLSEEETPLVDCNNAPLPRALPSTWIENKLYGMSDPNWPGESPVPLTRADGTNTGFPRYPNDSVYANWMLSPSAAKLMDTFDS
# TU-BcX-2K1 tumors = assay: qRT-PCR of ex vivo treated PDX tumor pieces; type: cell-based, human; details: TU-BcX-2K1 tumor pieces, 1 μM, 72 hours
# MDA-MB-231 cells [8] = assay: qRT-PCR of epithelial and mesenchymal genes; type: cell-based, human; details: MDA-MB-231, 1 μM, 72 hours
# Method in brief: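 MDA-MB-231 cells in 5% charcoal-stripped DMEM were pre-exposed for 72 h to test compound (1 μM) or DMSO. RNA was then isolated and gene expression measured by quantitative real-time PCR.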
# TU-BcX-4IC tumors = assay: qRT-PCR of ex vivo treated PDX tumor pieces; type: cell-based, human; details: TU-BcX-4IC tumor pieces, 1 μM, 72 hours
# [9] = tested on: PDX organoids (PDX-Os) created from TU-BcX-4IC; assay: Live/dead fluorescence stain of patient-derived organoids; type: cell-based; details: 1 μM, 72 hours, Calcein-AM/EthD-III
# Method in brief: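 Explants (2 × 2 mm) from passaged TU-BcX-4IC tumours were grown out for 7 days in 3D culture, giving mixed tumour and stromal cells. Organoids were moved to ultra-low-attachment spheroid wells and exposed to test compound or DMSO for 72 h. They were then stained with Calcein-AM (2 μM, live) and EthD-III (5 μM, dead) and imaged by confocal microscopy, 5 images per well.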
# TU-BcX-4IC cells [10] = assay: qRT-PCR of epithelial and mesenchymal genes; type: cell-based, human; details: 1 μM, 72 hours
# Method in brief: as §1
# MDA-MB-231 M2 spheres [11] = assay: Mammosphere formation and area quantification; type: cell-based, human; details: MDA-MB-231, 7 days treatment
# Method in brief: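 MDA-MB-231 cells were seeded at 1,000/well in low-attachment wells in serum-free F12/DMEM plus B-27 and allowed 24 h to form spheres. Spheres were then treated with test compound or DMSO for one week, re-dosed every three days. Imaging was at 40X or 100X. Sphere length and width were measured, area was calculated, and values were compared with DMSO controls.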
compound,measurement,setting,value
C[C@@H](Oc1cc(-n2cnc3ccc(NC(=O)NC(C)(C)C)cc32)sc1C(N)=O)c1ccccc1Cl [GSK346294A],Transwell cell migration,BT549 cells,most suppressive effects on cell migration
same,Nuclear area fraction,TU-BcX-4IC cells [1],most significantly reduced nuclear area fraction
same,Total cell area,TU-BcX-4IC cells [1],largest overall areas
same,Activity against LOK,LOK,moderate activity
same,Binding activity to LOK,LOK,36%
same,Activity against PLK1,PLK1,strong activity
same,Area of liver metastases per section,TU-BcX-4IC PDX model,minimally suppressed the area of liver metastases
same,Area of lung metastases per section,TU-BcX-4IC PDX model,did not affect the area of lung metastases
same,Growth of the primary tumor,TU-BcX-4IC PDX model,did not affect growth of the tumor
same,"Metastasis to lungs and livers, overall",TU-BcX-4IC PDX model,did not effectively suppress metastasis
same,Number of liver metastases per section,TU-BcX-4IC PDX model,minimally suppressed
same,Number of metastases per lung section,TU-BcX-4IC PDX model,minimally reduce the overall number of metastases per lung section
same,CDH1 mRNA expression,BT-549 cells [2],significantly reduced CDH1 mRNA expression
same,MMP9 mRNA expression,BT-549 cells [2],Neither GSK346294A nor GSK448459A affected MMP9 expression
same,SNAI1 mRNA expression,BT-549 cells [2],no significant effects on SNAI1 expression
same,cFOS mRNA expression,BT-549 cells [2],"suppressive effects in all three TNBC cell lines, although not significantly"
same,Ki-67 positive cells (cell proliferation),MDA-MB-231 cells [3],increased the total number of cells expressing the Ki-67 marker
same,cFOS mRNA expression,TU-BcX-49S cells,Neither GSK346294A nor GSK448459A suppressed cFOS mRNA expression
same,CDH1 mRNA expression,TU-BcX-49S cells; compared to DMSO controls,increased CDH1 expression
same,Area and number of lung and liver metastases,MDA-MB-231 M2 spheres [4],"consistently suppressed both overall area and number of metastases in all cell concentrations, although not significantly"
same,Number of cells remaining compared to DMSO controls,TU-BcX-4IC cells [5],decreased the number of cells remaining
same,Number of cells remaining compared to DMSO controls,"BT-549 cells [6]; BT-549, 1 μM, 72 hours",decreased the number of cells remaining
same,IC50,"BT-549 cells [6]; Homo sapiens, BT-549, 72 h, read-out: IC-50, number of cells remaining",1 µM
same,IC50,"MDA-MB-231 cells [7]; Homo sapiens, MDA-MB-231, 72 h, read-out: IC-50, number of cells remaining",50 µM
same,Number of cells remaining compared to DMSO controls,"MDA-MB-231 cells [7]; MDA-MB-231, 1 μM, 72 hours",decreased the number of cells remaining
same,Activity against RET,RET,moderate activity
same,CD24 mRNA expression,TU-BcX-2K1 tumors,increased CD24 expression
same,CDH1 mRNA expression,TU-BcX-2K1 tumors,increased epithelial markers CDH1 mRNA expression
same,MMP9 mRNA expression,MDA-MB-231 cells [8],"downregulated MMP9 expression, but not significantly"
same,cFOS mRNA expression,MDA-MB-231 cells [8],"suppressive effects in all three TNBC cell lines, although not significantly"
same,MMP9 mRNA levels,TU-BcX-4IC tumors,did not reduce MMP9 levels
same,Reversal of mesenchymal phenotype on a transcript level,TU-BcX-4IC tumors,did not reverse the mesenchymal phenotype
same,Cytotoxicity to PDX organoids,[9],not cytotoxic
same,MMP9 mRNA expression,TU-BcX-4IC cells [10],Neither GSK346294A nor GSK448459A affected MMP9 expression
same,ZEB1 mRNA expression,TU-BcX-4IC cells [10],suppressed ZEB1 expression in TU-BcX-4IC cells albeit not significantly
same,cFOS mRNA expression,TU-BcX-4IC cells [10],"suppressive effects in all three TNBC cell lines, although not significantly"
same,Sphere area,MDA-MB-231 M2 spheres [11],significantly increased sphere area
